Data on 6 compounds can be found in ChEMBL document CHEMBL1629506, “Design, synthesis and structure-activity relationship study of novel pyrazole-based heterocycles as potential antitumor agents” (Eur J Med Chem, 2010).

The term GI50 denotes the concentration giving 50% growth inhibition. Usually LD50 stands for the dose expected to kill half of the subjects tested.

Each structure is given as a SMILES string. Where only a bound is given, the exact number is not on record here.

Data set [1] has as its system MDA-MB-231. Briefly: Growth inhibition of human MDA-MB-231cells after 48 hrs by sulforhodamine B assay. The format is functional. The following applies: MDA-MB-231, 48 h. A digest of the protocol:
(§1)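 Cells were plated at 5000–40,000 cells/well, depending on doubling time, and preincubated 24 h at 37 °C in 5% CO2. Time-zero plates were TCA-fixed at drug addition. Compounds were dissolved in DMSO and tested at five concentrations (10-fold or ½-log dilutions) for 48 h. Cells were fixed with cold TCA, stained with 0.4% sulforhodamine B and read at 515 nm. GI50 was taken as the concentration giving 50% growth.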
(In general: Sulforhodamine B stains cellular protein and so reports cell mass.)

The test system of data set [2] is Rattus norvegicus. Nature of the data set: Antiestrogenic activity in Sprague-Dawley rat assessed as reduction in estradiol induced uterine weight upto 0.06 ug, po after 8 days. Further details: scale not given: the % may be the effect or the level left. The format is functional. In a few lines:
(§2)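 Immature ovariectomized female Sprague-Dawley rats (~55 g), groups of 12. Estradiol 0.03–0.05 given s.c. daily for 7 days, with test compound or letrozole reference at various doses up to 0.06 per animal, given orally in 0.5% carboxymethylcellulose. Controls received estradiol alone. Uterine weights were taken on day 8 and group means expressed as % reduction versus estradiol-only controls. Potency was taken relative to letrozole.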

Data set [3] can be described thus: Acute toxicity in mouse after 24 hrs. To be noted: in vivo. Format: organism-based. In a few lines:
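Adult mice of both sexes, acclimatized 1 week (12 h light/dark, 21–23 °C), fasted 12 h before dosing. 30 mice in 6 groups of 5 each got a single oral gavage dose, at different dose levels, of a fine-powder aqueous suspension. LD50 was determined, with values as group means of five mice.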

Data set [4] can be described thus: Growth inhibition of human Hs 578T cells after 48 hrs by sulforhodamine B assay. Format: functional. In a few lines:
as §1

Data set [5] has as its system OVCAR-3. Nature of the data set: Growth inhibition of human OVCAR3 cells after 48 hrs by sulforhodamine B assay. Format: functional. The following applies: OVCAR-3, 48 h. In a few lines: as §1
Data set [6] concerns MDA-MB-435. Briefly: Growth inhibition of human MDA-MB-435 cells after 48 hrs by sulforhodamine B assay. The following applies: MDA-MB-435, 48 h. Format: functional. A digest of the protocol: as §1
In data set [7] the test system is NCI/ADR-RES. Nature of the data set: Growth inhibition of human NCI/ADR-RES cells after 48 hrs by sulforhodamine B assay. Format: functional. A digest of the protocol:
as §1

Data set [8] relates to Rattus norvegicus. Nature of the data set: Antiestrogenic activity in Sprague-Dawley rat assessed as reduction in estradiol induced uterine weight 0.06 ug, po after 8 days relative to letrozole. Format: functional. In a few lines:
as §2

The subject of data set [9] is IGROV-1. Briefly: Growth inhibition of human IGROV1 cells after 48 hrs by sulforhodamine B assay. The format is functional. The following applies: IGROV-1, 48 h. In a few lines:
as §1

Data set [10] relates to SK-OV-3. Briefly: Growth inhibition of human SKOV3 cells after 48 hrs by sulforhodamine B assay. Format: functional. To be noted: SK-OV-3, 48 h. A digest of the protocol:
as §1

Data set [11] deals with OVCAR-8. Nature of the data set: Growth inhibition of human OVCAR8 cells after 48 hrs by sulforhodamine B assay. Format: functional. The following applies: OVCAR-8, 48 h. In a few lines:
as §1

The subject of data set [12] is MDA-N. Briefly: Growth inhibition of human MDA-N cells after 48 hrs by sulforhodamine B assay. Format: functional. In a few lines: as §1
Data set [13] relates to BT-549. Briefly: Growth inhibition of human BT549 cells after 48 hrs by sulforhodamine B assay. The format is functional. To be noted: BT-549, 48 h. In a few lines:
as §1

Data set [14] has as its system OVCAR-5. Nature of the data set: Growth inhibition of human OVCAR5 cells after 48 hrs by sulforhodamine B assay. Format: functional. The following applies: OVCAR-5, 48 h. A digest of the protocol:
as §1

The test system of data set [15] is OVCAR-4. Briefly: Growth inhibition of human OVCAR4 cells after 48 hrs by sulforhodamine B assay. The format is functional. To be noted: OVCAR-4, 48 h. In a few lines:
as §1

Data set [16] deals with T47D. Nature of the data set: Growth inhibition of human T47D cells after 48 hrs by sulforhodamine B assay. The format is functional. In a few lines: as §1
Data set [17] relates to MCF7. Briefly: Growth inhibition of human MCF7 cells after 48 hrs by sulforhodamine B assay. The following applies: MCF7, 48 h. Format: functional. A digest of the protocol:
as §1

For the compound `N#Cc1c(C(=O)/C=C/N2CCOCC2)nn(-c2ccccc2)c1-c1ccccc1`, the GI50 in data set [1] was above 100 µM; in data set [4], above 100 µM; in data set [5] it was 21.5 µM; in [6] it was above 100 µM; in data set [7], above 100 µM; in data set [9] it was 88 µM. For the same compound, the GI50 in data set [10] was 33.8 µM; in data set [11], above 100 µM; in [12], 38.4 µM; in data set [13], 41.4 µM; in [14] it was 90.8 µM; in [15], 62.8 µM. Besides, the GI50 in data set [16] was above 100 µM; in [17], 5.49 µM. For the same compound, in data set [2], the Activity was 43.43%. The compound also gave an LD50 at 24 h in [3] of 463 mg/kg. Also, in [8], the potency ratio vs letrozole is 2.
Regarding `CCOC(=O)c1nn(-c2ccccc2)cc1C(=O)c1nn(-c2ccccc2)c(-c2ccccc2)c1C#N`, in data set [2], the Activity is reported as 23.98%. The compound further yielded an LD50 at 24 h in data set [3] of 122 mg/kg. In addition, the GI50 in [6] was above 100 µM; in [7], above 100 µM; in data set [9] it was above 100 µM; in data set [11], above 100 µM; in data set [12], 38.4 µM; in data set [13], 31.8 µM. Moreover, the GI50 is above 100 µM in data set [15], above 100 µM in data set [16] and 5.49 µM in data set [17]. The potency ratio vs letrozole in data set [8] worked out at 1.1.
As for `CC(=O)c1nn(-c2ccccc2)cc1C(=O)c1nn(-c2ccccc2)c(-c2ccccc2)c1C#N`, the GI50 in [1] was above 100 µM; in [4], 6.46 µM; in data set [5] it was 66.8 µM; in data set [6], above 100 µM; in [7] it was above 100 µM; in [9], 96.8 µM. The GI50 was 39.8 µM in data set [10]; 62.8 µM in data set [11]; 0.077 µM in data set [12]; above 100 µM in data set [13]; 34.8 µM in data set [14]; 69.8 µM in data set [15]. Also, the concentration for 50% growth inhibition (GI50) stood at 36.8 µM in data set [16] and 25.7 µM in [17]. Further, in [2], the Activity was 32.45%. Further, the LD50 at 24 h in data set [3] worked out at 324 mg/kg. The potency ratio vs letrozole in data set [8] is 1.49.
Turning to `CCOC(=O)c1nn(-c2ccc(Cl)cc2)cc1C(=O)c1nn(-c2ccccc2)c(-c2ccccc2)c1C#N`, the GI50 in [1] is above 100 µM; in data set [4], 65 µM; in data set [5], above 100 µM; in data set [6], 71.8 µM; in data set [7], above 100 µM; in [9] it was 93.2 µM. For the same compound, the GI50 was 30.8 µM in data set [10]; 65.8 µM in [11]; 62.3 µM in data set [12]; 39.8 µM in data set [13]; 61.2 µM in [14]; 45.8 µM in data set [15]. For the same compound, the GI50 in data set [16] and in [17] was above 100 µM each time. Besides, the Activity in data set [2] is reported as 34.86%. Moreover, the LD50 at 24 h in data set [3] is 143 mg/kg. Moreover, the potency ratio vs letrozole in data set [8] stood at 1.61.
For `N#Cc1c(-c2nnc(-c3ccccc3)c3nn(-c4ccc(Cl)cc4)cc23)nn(-c2ccccc2)c1-c1ccccc1`, the GI50 was 6.42 µM in [1]; 16.8 µM in data set [4]; above 100 µM in [5]; 23.8 µM in data set [6]; 2.28 µM in data set [7]; 93.4 µM in data set [9]. The GI50 in [10] was above 100 µM; in data set [11], 9.23 µM; in data set [12] it was 63.8 µM; in [13], 38.8 µM; in data set [14] it was 8.94 µM; in [15], 5.49 µM. Further, the figures for the 50% growth inhibitory concentration (GI50) in data set [16] and in data set [17] were 38 µM and 43.8 µM, respectively.
Consider `N#Cc1c(-c2nnc(-c3ccccc3)c3cn(-c4ccccc4)nc23)nn(-c2ccccc2)c1-c1ccccc1`, for which the concentration for 50% growth inhibition (GI50) in data set [1] is 8.84 µM; in data set [4], 31.8 µM; in data set [5], 93.8 µM; in data set [6] it was 31.8 µM; in data set [7], above 100 µM; in [9] it was 94.8 µM. Also, the GI50 in [10] was 32.8 µM; in [11], 68 µM; in [12], 31.2 µM; in [13], 21.8 µM; in [14], above 100 µM; in data set [15], 63 µM. Also, the GI50 turned out to be 21.8 µM in data set [16] and 9.53 µM in data set [17]. Also, the Activity in [2] came out at 32.59%.
